Assay results published in ChEMBL document CHEMBL1124553, “Brain-specific chemical delivery systems for beta-lactam antibiotics. In vitro and in vivo studies of some dihydropyridine and dihydroisoquinoline derivatives of benzylpenicillin in rats” (J Med Chem, 1989).
Blank lines part the entries; values can stand above or below the molecule they belong to.

Tests used:
[1] = tested on: Rattus norvegicus; test: Concentration of compound in rat lung after intravenous injection of 20 mg/kg benzyl-penicillin after 40 min; assay type: functional, organism-based; set-up: dose 20 mg/kg
Outline: (§1)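 Male Sprague-Dawley rats (200-250 g), conscious, received 60 µmol/kg (equimolar to 20 mg/kg benzylpenicillin) by tail-vein injection. Benzylpenicillin K was given in water/ethanol/propylene glycol, and the delivery systems in ethanol:propylene glycol 7:3, at 20 mg/mL. Rats were decapitated at set times (4-6 per point), with trunk blood heparinized and brain, kidney, liver and lung frozen. Benzylpenicillin was measured by disk microbioassay (Bacillus subtilis ATCC 6633) after >5-volume sterile-water dilution or homogenization, against matrix calibration curves; assay limit 0.05 µg/mL.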

[2] = tested on: Rattus norvegicus; test: Concentration of compound in rat brain after intravenous injection of 20 mg/kg benzyl-penicillin after 1 min; assay type: functional, organism-based; set-up: dose 20 mg/kg; outline: as §1
[3] = tested on: Rattus norvegicus; test: Concentration of compound in rat brain after intravenous injection of 20 mg/kg benzyl-penicillin after 10 min; assay type: functional, organism-based; set-up: dose 20 mg/kg; outline: as §1
[4] = tested on: Rattus norvegicus; test: Concentration of compound in rat kidney after intravenous injection of 20 mg/kg benzyl-penicillin after 1 min; assay type: functional, organism-based; set-up: dose 20 mg/kg; outline: as §1
[5] = tested on: Rattus norvegicus; test: Concentration of compound in rat liver after intravenous injection of 20 mg/kg benzyl-penicillin after 10 min; assay type: functional, organism-based; set-up: dose 20 mg/kg; outline: as §1
[6] = tested on: Rattus norvegicus; test: Concentration of compound in rat kidney after intravenous injection of 20 mg/kg benzyl-penicillin after 3 min; assay type: functional, organism-based; set-up: dose 20 mg/kg; outline: as §1
[7] = tested on: Rattus norvegicus; test: Concentration of compound in rat liver after intravenous injection of 20 mg/kg benzyl-penicillin after 40 min; assay type: functional, organism-based; set-up: dose 20 mg/kg; outline: as §1
[8] = tested on: Rattus norvegicus; test: Concentration of compound in rat blood after intravenous injection of 20 mg/kg benzyl-penicillin after 1 min; assay type: functional, organism-based; set-up: dose 20 mg/kg; outline: as §1
[9] = tested on: Rattus norvegicus; test: Concentration of compound in rat kidney after intravenous injection of 20 mg/kg benzyl-penicillin after 20 min; assay type: functional, organism-based; set-up: dose 20 mg/kg; outline: as §1
[10] = tested on: Rattus norvegicus; test: Concentration of compound in rat blood after intravenous injection of 20 mg/kg benzyl-penicillin after 40 min; assay type: functional, organism-based; set-up: dose 20 mg/kg; outline: as §1
[11] = tested on: Rattus norvegicus; test: Concentration of compound in rat brain after intravenous injection of 20 mg/kg benzyl-penicillin after 3 min; assay type: functional, organism-based; set-up: dose 20 mg/kg; outline: as §1
[12] = tested on: Rattus norvegicus; test: Concentration of compound in rat lung after intravenous injection of 20 mg/kg benzyl-penicillin after 3 min; assay type: functional, organism-based; set-up: dose 20 mg/kg; outline: as §1
[13] = tested on: Rattus norvegicus; test: Concentration of compound in rat lung after intravenous injection of 20 mg/kg benzyl-penicillin after 60 min; assay type: functional, organism-based; set-up: dose 20 mg/kg; outline: as §1
[14] = tested on: Rattus norvegicus; test: Concentration of compound in rat liver after intravenous injection of 20 mg/kg benzyl-penicillin after 20 min; assay type: functional, organism-based; set-up: dose 20 mg/kg; outline: as §1
[15] = tested on: Rattus norvegicus; test: Concentration of compound in rat kidney after intravenous injection of 20 mg/kg benzyl-penicillin after 60 min; assay type: functional, organism-based; set-up: dose 20 mg/kg; outline: as §1
[16] = tested on: Rattus norvegicus; test: Concentration of compound in rat blood after intravenous injection of 20 mg/kg benzyl-penicillin after 5 min; assay type: functional, organism-based; set-up: dose 20 mg/kg; outline: as §1
[17] = tested on: Rattus norvegicus; test: Concentration of compound in rat lung after intravenous injection of 20 mg/kg benzyl-penicillin after 5 min; assay type: functional, organism-based; set-up: dose 20 mg/kg; outline: as §1
[18] = tested on: Rattus norvegicus; test: Concentration of compound in rat liver after intravenous injection of 20 mg/kg benzyl-penicillin after 1 min; assay type: functional, organism-based; set-up: dose 20 mg/kg; outline: as §1
[19] = tested on: Rattus norvegicus; test: Concentration of compound in rat brain after intravenous injection of 20 mg/kg benzyl-penicillin after 5 min; assay type: functional, organism-based; set-up: dose 20 mg/kg; outline: as §1
[20] = tested on: Rattus norvegicus; test: Concentration of compound in rat blood after intravenous injection of 20 mg/kg benzyl-penicillin after 60 min; assay type: functional, organism-based; set-up: dose 20 mg/kg; outline: as §1
[21] = tested on: Rattus norvegicus; test: Concentration of compound in rat lung after intravenous injection of 20 mg/kg benzyl-penicillin after 20 min; assay type: functional, organism-based; set-up: dose 20 mg/kg; outline: as §1
[22] = tested on: Rattus norvegicus; test: Concentration of compound in rat lung after intravenous injection of 20 mg/kg benzyl-penicillin after 1 min; assay type: functional, organism-based; set-up: dose 20 mg/kg; outline: as §1
[23] = tested on: Rattus norvegicus; test: Concentration of compound in rat blood after intravenous injection of 20 mg/kg benzyl-penicillin after 10 min; assay type: functional, organism-based; set-up: dose 20 mg/kg; outline: as §1
[24] = tested on: Rattus norvegicus; test: Concentration of compound in rat liver after intravenous injection of 20 mg/kg benzyl-penicillin after 3 min; assay type: functional, organism-based; set-up: dose 20 mg/kg; outline: as §1
[25] = tested on: Rattus norvegicus; test: Concentration of compound in rat kidney after intravenous injection of 20 mg/kg benzyl-penicillin after 10 min; assay type: functional, organism-based; set-up: dose 20 mg/kg; outline: as §1
[26] = tested on: Rattus norvegicus; test: Concentration of compound in rat lung after intravenous injection of 20 mg/kg benzyl-penicillin after 10 min; assay type: functional, organism-based; set-up: dose 20 mg/kg; outline: as §1
[27] = tested on: Rattus norvegicus; test: Concentration of compound in rat liver after intravenous injection of 20 mg/kg benzyl-penicillin after 60 min; assay type: functional, organism-based; set-up: dose 20 mg/kg; outline: as §1
[28] = tested on: Rattus norvegicus; test: Concentration of compound in rat blood after intravenous injection of 20 mg/kg benzyl-penicillin after 3 min; assay type: functional, organism-based; set-up: dose 20 mg/kg; outline: as §1
[29] = tested on: Rattus norvegicus; test: Concentration of compound in rat blood after intravenous injection of 20 mg/kg benzyl-penicillin after 20 min; assay type: functional, organism-based; set-up: dose 20 mg/kg; outline: as §1
[30] = tested on: Rattus norvegicus; test: Concentration of compound in rat kidney after intravenous injection of 20 mg/kg benzyl-penicillin after 40 min; assay type: functional, organism-based; set-up: dose 20 mg/kg; outline: as §1
[31] = tested on: Rattus norvegicus; test: Concentration of compound in rat liver after intravenous injection of 20 mg/kg benzyl-penicillin after 5 min; assay type: functional, organism-based; set-up: dose 20 mg/kg; outline: as §1
[32] = tested on: Rattus norvegicus; test: Concentration of compound in rat kidney after intravenous injection of 20 mg/kg benzyl-penicillin after 5 min; assay type: functional, organism-based; set-up: dose 20 mg/kg; outline: as §1
[33] = Half-life for disappearance of compound from rat 10% brain homogenate; assay type: ADME
Outline: (§2)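 Freshly collected whole blood, or 10% w/v brain homogenate in pH 7.4 phosphate buffer (ionic strength 0.15), was prewarmed to 37 °C. Compound was spiked from an 8 mM DMSO stock to 40 µM final. Timed samples were quenched in 8% DMSO/acetonitrile, centrifuged, filtered and analyzed by reversed-phase C8 HPLC with UV detection. K came from linear regression of log peak height versus time, with t1/2 derived from it. Values are mean ± SE of three determinations in different animal samples.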

[34] = Pseudo first-order rate constant (K) for disappearance of compound from rat whole blood; assay type: ADME, tissue-based
Outline: (§3)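 Freshly collected whole blood (rat trunk blood; rabbit) or 10% w/v brain homogenate made in pH 7.4 phosphate buffer (μ = 0.15), prewarmed to 37 °C. Compound added from 8 mM DMSO stock to a final 40 μM. Timed 0.3 mL samples were quenched in 8% DMSO/acetonitrile, centrifuged, filtered and analysed by reversed-phase C8 HPLC-UV. K came from linear regression of log peak height versus time; n=3 animal samples.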

[35] = species: Canis familiaris; test: Pseudo first-order rate constant (K) for disappearance of compound from dog whole blood; assay type: ADME, organism-based, Canis lupus familiaris; outline: as §2
[36] = species: Rattus norvegicus; test: Pseudo first-order rate constant (K) for disappearance of compound from rat 10% brain homogenate; assay type: ADME; outline: as §3
[37] = Half-life for disappearance of compound from rat whole blood; assay type: ADME, organism-based; outline: as §2
[38] = Half-life for disappearance of compound from dog whole blood; assay type: ADME, organism-based, Canis lupus familiaris; outline: as §2

Compound: CC1(C)S[C@@H]2[C@H](NC(=O)Cc3ccccc3)C(=O)N2[C@H]1C(=O)O
Concentration [1]: 1.4 µg/mL
Concentration [2]: 2.7 µg/mL
Concentration [3]: 0.3 µg/mL
Concentration [4]: 33.6 µg/mL
Concentration [5]: 17.7 µg/mL
Concentration [6]: 120 µg/mL
Concentration [7]: 2.9 µg/mL
Concentration [8]: 64.6 µg/mL
Concentration [9]: 20.8 µg/mL
Concentration [10]: 1.3 µg/mL
Concentration [11]: 1.3 µg/mL
Concentration [12]: 30.3 µg/mL
Concentration [13]: 0.7 µg/mL
Concentration [14]: 7.5 µg/mL
Concentration [15]: 1.1 µg/mL
Concentration [16]: 22.8 µg/mL
Concentration [17]: 22.4 µg/mL
Concentration [18]: 15.1 µg/mL
Concentration [19]: 0.9 µg/mL
Concentration [20]: 0.4 µg/mL
Concentration [21]: 2.3 µg/mL
Concentration [22]: 52.5 µg/mL
Concentration [23]: 8.5 µg/mL
Concentration [24]: 38.9 µg/mL
Concentration [25]: 27.6 µg/mL
Concentration [26]: 9.5 µg/mL
Concentration [27]: 0.7 µg/mL
Concentration [28]: 25.2 µg/mL
Concentration [29]: 2.8 µg/mL
Concentration [30]: 6.2 µg/mL
Concentration [31]: 30.7 µg/mL
Concentration [32]: 88.5 µg/mL

half-life [33]: 73.4 min
K [34]: 0.115 min⁻¹
K [35]: 0.051 min⁻¹
K [36]: 0.01 min⁻¹
half-life [37]: 6 min
half-life [38]: 13.5 min
Compound: C[n+]1cc(C(=O)NCCOC(=O)C2N3C(=O)C(NC(=O)Cc4ccccc4)C3SC2(C)C)c2ccccc2c1.[I-] (stereo not drawn)
